rRNA inh HTS: inhibitors of bacterial rRNA selective over humanized ribosomes. GFP signal change (wild-type ribosome), % (concentration not given with the values). E. coli WT GFP vs humanized-ribosome RFP mutants, fluorescence, 24 h; stronger effect = lower value; DMSO median 0, no signal -100. 1.6% of 350,000 active;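 active = significant combined selectivity score with lowered wild-type GFP, culture density cut under 30%, mutant RFP and density less affected; inactive = any of these conditions unmet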
SIRT5 block: inhibitors of human sirtuin-5 desuccinylase; 1.1% of 330,000 active; Q9NXA8; Purified SirT5, succinyl-peptide AMC, trypsin-coupled fluorescence; inhibition, % at 15 µM; in the data active = inhibition above about 15%; inconclusive = no clear call, values can overlap the other calls
Target sequence (Q9NXA8 whole entry, looked up): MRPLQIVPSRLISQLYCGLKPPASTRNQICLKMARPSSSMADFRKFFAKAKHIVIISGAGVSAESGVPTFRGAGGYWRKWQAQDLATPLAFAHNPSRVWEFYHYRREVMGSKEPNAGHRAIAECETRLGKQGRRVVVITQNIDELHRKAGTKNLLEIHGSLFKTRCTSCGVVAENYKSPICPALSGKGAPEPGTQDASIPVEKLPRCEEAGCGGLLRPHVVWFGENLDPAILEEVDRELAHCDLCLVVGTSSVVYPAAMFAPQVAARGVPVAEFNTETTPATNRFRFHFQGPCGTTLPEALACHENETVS
E-sel inducer: induces E-selectin expression in human endothelial cells; P16581; HUVEC E-selectin immunofluorescence imaging; normalized: neutral wells 0, TNF-alpha wells 100; activation, % at 7.58 µM; 0.37% of 260,000 active;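 active = mean E-selectin-positive cell signal at least 10% of the positive control, reached in at least 60% of replicates, without over 20% cell loss; inconclusive = no rule given, readout overlaps actives, possibly toxicity-flagged; inactive = the rest, including those meeting only one limit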
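Read-out: % PE-positive cells | Test system: HUVEC | Doses: One compound dose added by pin transfer | Buffer or medium: EGM-2 over gelatin coat | Signal: Immunofluorescence imaging | Benchmarks: TNF-alpha, DMSO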
FGF22 binding: FGF22 (human) thermal shift binding. Q9HCT0. 1.5% of 340,000 active. AID 651658. activity (Tm shift, normalised), % at 9.99 µM. recombinant FGF22 thermal shift, SYPRO orange fluorescence; percent of sucrose octasulfate shift, DMSO zero;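 active = mean Tm shift, scaled 0 neutral to 100 positive control, at about 1.3% or above, every replicate too, limit read from the data; inconclusive = no clear call, values can overlap the other calls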
Target sequence (Q9HCT0 whole entry, looked up): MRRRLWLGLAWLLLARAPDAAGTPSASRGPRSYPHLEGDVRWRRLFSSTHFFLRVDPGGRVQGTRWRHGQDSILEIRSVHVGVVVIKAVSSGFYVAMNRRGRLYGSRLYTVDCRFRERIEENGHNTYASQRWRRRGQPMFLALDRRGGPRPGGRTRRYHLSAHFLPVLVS
Statin myotox sup: suppressors of simvastatin-induced myotoxicity in C2C12 myotubes. ATP luminescence, 48 h; scaled: DMSO 0, geranylgeraniol control 100. rescue of ATP level, % at 7.49 µM. 0.78% of 330,000 active. AID 602340;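 active = mean ATP rescue above about 67%, or every replicate alone reaching that limit, limit read from the data, passing the limit was not always enough; inconclusive = no clear call, values can overlap the other calls; inactive = mean under the limit and some replicate under it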;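 note: myotubes were challenged with 10 µM simvastatin during compound exposure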
FN deposit inh: fibronectin deposition inhibition; AH1F fibroblasts, Alexa488-fibronectin deposition fluorescence, overnight; inhibition, % at 12.6 µM; AID 743247; 0.086% of 350,000 active;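 active = mean inhibition across replicates of 30% or more, regardless of how many single replicates reach that level; inconclusive = mean under 30% yet at least half of replicates reach 30%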;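 note: positive control wells lacked labelled fibronectin entirely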
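Assay system: AH1F fibroblasts / Quantity: 10000 cells per well / Medium: DMEM plus 2% serum, read in PBS / Reagent: labelled fibronectin 24 nM / Dosing: single dose, pinned / Times: 1 h cell attachment, overnight exposure to compound and label / Signal: fluorescence, ex 485 nm, em 525 nm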
AID977621: growth inhibition of wild-type GFP E. coli, dose response, H69 mutant RFP, cherry-pick; shares compounds with rRNA inh HTS; E. coli wild-type GFP strain growth, fluorescence, 24 h; activity change, negative = inhibition at 50 µM; 1,900 tested, under 10 active; AID 977621;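 active = Wild-type ribosome reporter drop at least double the humanized mutant ribosome reporter drop, growth loss under a set limit; inconclusive = no clear call, values can overlap the other calls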;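 note: wild-type GFP and H69 mutant RFP strains grown together 50/50 in each well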
AID977628: E. coli growth inhibition, wild-type GFP versus h24 humanized RFP strain, dose response, h24 mutant RFP vs wild-type GFP, cherry-pick; E. coli WT GFP strain growth, fluorescence, 24 h; 1,900 tested, under 10 active; shares compounds with rRNA inh HTS; activity change, negative = inhibition at 50 µM;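 active = compound lowering the normal-ribosome reporter at least twice as much as the humanized-ribosome reporter, growth loss under a set limit; inconclusive = no clear call, values can overlap the other calls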;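 note: wild-type GFP and h24 humanized RFP strains co-cultured 1 to 1 per well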
Numbers without * were called inactive; ? = inconclusive; · = not tested or not shown. Rows were chosen to be rich in hits. Some 4% of all compounds tested hit in one or more screens of this group.

SMILES	rRNA inh HTS	SIRT5 block	E-sel inducer	FGF22 binding	Statin myotox sup	FN deposit inh	AID977621	AID977628
Cn1c(CCN2CCOCC2)nc2cc(NC(=O)c3cccs3)ccc21	-18.1*	2.1	·	1.0	·	·	-9.78	?
COc1ccc(NC(=O)Nc2ccc3c(c2)[C@@H]2C[C@H](CC(=O)O)O[C@@H](CO)[C@@H]2O3)cc1	1.1	-0.5	-0.3	0.1	-3.2	·	·	·
CCN1[C@@H]2c3ccc(/C=C/c4ccccc4)c(=O)n3C[C@H]1[C@H](CO)[C@H]2C(=O)N1CCOCC1	-2.0	-103.6	0.0	0.3	9.2	·	·	·
NC(=O)C1CCN(c2cc(N3CCOCC3)ccc2[N+](=O)[O-])CC1	9.8	2.7	5.4	0.4	2.5	4.8	·	·
CC(C)(Nc1ccccc1)C(=O)c1ccccc1	-20.2*	-3.1	·	0.1	·	6.9	-2.9	?
O=C(NCCNC(=O)c1ccc(-c2ccc(Cl)c(Cl)c2)o1)c1cnccn1	-48.5	-5.1	-0.3	-0.2	-12.0	7.1	·	·
C[C@@H]1CN([C@H](C)CO)C(=O)c2cc(NC(=O)Cc3cn(C)c4ccccc34)ccc2O[C@@H]1CN(C)Cc1ccc(Cl)c(Cl)c1	6.7	-3.2	2.9	-0.2	48.5	·	·	·
COc1ccc(-c2cnc3c(c2)C(=O)N([C@H](C)CO)C[C@@H](C)[C@@H](CN(C)S(C)(=O)=O)O3)cc1	-0.1	6.5	-0.1	-0.3	9.6	3.5	·	·
C/C=C/c1ccc([C@H]2[C@@H](CNC(C)=O)N(Cc3ccccn3)[C@H]2CO)cc1	3.2	·	0.3	·	1.2	-5.1	·	·
CCS(=O)(=O)N1CCN(c2ccnc3cc(Cl)ccc23)CC1	-21.2*	0.9	6.4	-0.1	·	-5.7	-4.29	·
Cc1ccc(NC(=O)CCCSc2ccccc2)cc1S(=O)(=O)N1CCOCC1	-24.4*	-1.2	1.9	0.3	15.4	-4.9	-19.3	·
CC1CCCCN1C(=O)C1CCCN(S(=O)(=O)c2cccc3nsnc23)C1 (stereo not given)	-20.2*	-1.5	·	-0.1	?	10.8	-7.14	?
C[C@@]12CCC=C[C@H]1[C@H](c1ccc3ccccc3c1)N(Cc1ccccc1)C2=O	-1.3	·	0.5	0.0	2.3	-9.2	·	·
O=C(NC1CCCC1)c1cc(-c2ccccc2Cl)on1	-8.9	-2.6	·	-0.2	-8.3	1.4	·	·
CN(Cc1cccc(F)c1)C(=O)CN1CCN(S(=O)(=O)c2ccc3c(c2)OCCCO3)CC1	-8.6	-0.4	-0.3	-0.5	1.6	10.7	·	·
Cc1ccccc1Nc1n[nH]c(=S)s1	-7.5	3.1	-0.4	-0.4	1.8	-8.8	·	·
C=CCN1C(=O)c2n[nH]c(COC)c2C1c1ccc2c(c1)OCO2 (stereo not given)	6.1	0.2	-0.2	0.2	·	4.5	·	·
CC=Cc1ccc2n(c1=O)C[C@H]1[C@H](CO)[C@@H](C(=O)NCC)[C@@H]2N1Cc1nccs1 (mixture of isomers)	0.1	-17.4	-0.2	0.1	-5.1	·	·	·
C[C@@H]1CN([C@@H](C)CO)C(=O)c2cc(NS(=O)(=O)c3ccccc3)ccc2O[C@@H](C)CCCCO[C@H]1CN(C)S(=O)(=O)c1ccc(F)cc1	-1.4	12.3	0.0	-0.2	2.6	·	·	·
COc1ccccc1CC(=O)NCCCc1ccccc1	-23.0*	0.4	-0.1	0.0	1.0	-1.7	-5.46	?
CCCC[n+]1ccn(-c2nc3ccccc3nc2[N-]S(=O)(=O)c2cccs2)c1	-25.8*	-1.3	1.7	0.3	-14.3	4.3	·	-8.38
Nc1ccc2nc(-c3ccc(Cl)cc3)[nH]c2c1	-17.1*	-0.9	2.9	-0.2	-12.0	-2.0	·	-8.79
C[C@H](CO)N1C[C@H](C)[C@H](CN(C)Cc2ccc(F)cc2)OCc2ccccc2-c2c(n(C)c3ccccc23)C1=O	-3.4	1.2	-0.7	-0.2	·	6.3	·	·
O=[N+]([O-])c1cccc(-c2nnc(CNC3CC3)o2)c1	14.2	-1.8	6.5	0.8	·	-14.4	·	·
C[C@H]1CN([C@@H](C)CO)C(=O)Cc2cc(NC(=O)Cc3cn(C)c4ccccc34)ccc2O[C@@H]1CN(C)Cc1ccc2c(c1)OCO2	0.2	0.9	·	-0.2	-12.0	·	·	·
SMILES	rRNA inh HTS	SIRT5 block	E-sel inducer	FGF22 binding	Statin myotox sup	FN deposit inh	AID977621	AID977628
COc1ccccc1/C=N/NC(=O)c1sc(C)nc1C	14.4	-1.7	·	0.2	2.0	-0.7	·	·
C[C@H](CO)N1C[C@H](C)[C@H](CN(C)CC2CC2)Oc2ccc(NC(=O)CCC(F)(F)F)cc2C1=O	4.9	1.6	0.0	0.0	10.7	·	·	·
Cc1ccc(C2C3=C(CC(C)(C)CC3=O)NC3=C2C(=O)c2ccccc23)cc1 (stereo not given)	·	·	0.3	·	·	-2.9	·	·
COc1ccc(NC(=O)Nc2ccc3c(c2)[C@@H]2C[C@@H](CC(=O)O)O[C@H](CO)[C@@H]2O3)cc1	2.3	-3.4	0.5	·	·	·	·	·
CC(=O)Nc1ccc(OCC(=O)N2CCC(Cc3ccccc3)CC2)cc1	-19.5*	·	0.6	0.0	·	5.0	-25.8	·
C[C@H]1CN([C@@H](C)CO)C(=O)c2cc(C#CCN(C)C)cnc2O[C@@H]1CN(C)S(=O)(=O)c1cn(C)cn1	9.4	-0.3	1.1	0.0	10.5	·	·	·
CCN(Cc1ccccc1)C(=O)CSc1ccccc1C(=O)O	9.2	-1.6	3.5	42.3	·	1.3	·	·
C[C@@H]1CCCCO[C@@H](CN(C)C(=O)CCCN(C)C)[C@@H](C)CN([C@H](C)CO)C(=O)c2cc(NC(=O)Nc3cccc4ccccc34)ccc2O1	3.0	1.4	0.0	·	·	·	-1.83	?
COc1ccc(Oc2ccc(C(F)(F)F)cc2NC(=O)CC(CC(=O)O)c2ccccc2)cc1 (stereo not given)	-35.6*	1.1	0.9	0.2	0.8	3.2	-8.97	·
COc1ccc2c(c1)SCCC2=O	·	·	·	·	17.8	·	·	·
O=C(COc1cc(F)ccc1[N+](=O)[O-])NCCCc1ccccc1	-27.4*	0.0	-0.3	0.0	·	11.2	-1.39	-7.18
CN1C(=O)c2cccc3c(S(=O)(=O)NCCc4ccccc4)ccc1c23	-23.2*	-7.1	·	-0.3	-1.5	-8.0	?	·
CCC(=O)N[C@H]1CC[C@H](CCNS(=O)(=O)c2ccc(Cl)cc2)O[C@H]1CO	-3.0	-1.0	-0.1	0.0	-6.2	·	·	·
Cc1cccc(NS(=O)(=O)c2cc3c(cc2C)NC(=O)CO3)c1	-18.3*	-1.9	-0.2	0.3	12.8	7.6	-1.04	-9.13
COCC(C)NC(=O)c1nn(Cc2ccccc2)c(=O)c2ccccc12 (stereo not given)	-13.0*	5.0	·	0.2	-3.5	7.7	-18.1	-2.35
COc1cccc(SCC(=O)N2CCN(c3ccccc3)CC2)c1	-22.9*	4.3	·	-0.2	14.3	-5.0	-11.7	?

Bioassay records from PubChem BioAssay.
